From ChEMBL document CHEMBL1145490, “Beta-lactam resistance in Haemophilus parasuis Is mediated by plasmid pB1000 bearing blaROB-1” (2007)
In brackets after ≈: the same amount, converted by molar mass.

Tests used:
Format in all cases: functional
[1] = tested on: Escherichia coli; assay: Antimicrobial activity against Escherichia coli
[2] = tested on: Haemophilus parasuis; assay: Antimicrobial activity against Haemophilus parasuis BB 1021; conditions: Glaesserella parasuis
Outline: (§1)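 H. parasuis isolates grown on chocolate agar and in Haemophilus test medium broth at 37°C under microaerophilic conditions (5% CO2). Susceptibility was profiled by disk diffusion and broth microdilution in Haemophilus test medium for fastidious bacteria, following a previously described method.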

[3] = tested on: Haemophilus parasuis; assay: Antimicrobial activity against Haemophilus parasuis ATCC 19417; conditions: Glaesserella parasuis; outline: as §1
[4] = tested on: Haemophilus parasuis; assay: Antimicrobial activity against Haemophilus parasuis BB 1018; conditions: Glaesserella parasuis; outline: as §1
[5] = tested on: Haemophilus parasuis; assay: Antimicrobial activity against Haemophilus parasuis BB 1019; conditions: Glaesserella parasuis; outline: as §1
[6] = tested on: Haemophilus parasuis; assay: Antimicrobial activity against Haemophilus parasuis BB 1020; conditions: Glaesserella parasuis; outline: as §1
[7] = tested on: Haemophilus parasuis; assay: Antimicrobial activity against Haemophilus parasuis BB 1023; conditions: Glaesserella parasuis; outline: as §1
[8] = tested on: Haemophilus parasuis; assay: Antimicrobial activity against Haemophilus parasuis BB 1026; conditions: Glaesserella parasuis; outline: as §1
[9] = tested on: Escherichia coli; assay: Antimicrobial activity against Escherichia coli pB1000 expressing ROB1 beta lactamase
[10] = tested on: Haemophilus parasuis; assay: Antimicrobial activity against Haemophilus parasuis BB 1025; conditions: Glaesserella parasuis; outline: as §1
[11] = tested on: Haemophilus parasuis; assay: Antimicrobial activity against Haemophilus parasuis BB 1024; conditions: Glaesserella parasuis; outline: as §1
[12] = tested on: Haemophilus parasuis; assay: Antimicrobial activity against Haemophilus parasuis BB 1022; conditions: Glaesserella parasuis; outline: as §1

| SMILES | MIC [1] [µg/mL] | MIC [2] [µg/mL] | MIC [3] [µg/mL] | MIC [4] [µg/mL] | MIC [5] [µg/mL] | MIC [6] [µg/mL] | MIC [7] [µg/mL] | MIC [8] [µg/mL] | MIC [9] [µg/mL] | MIC [10] [µg/mL] | MIC [11] [µg/mL] | MIC [12] [µg/mL] |
| --- | --- | --- | --- | --- | --- | --- | --- | --- | --- | --- | --- | --- |
| Cc1onc(-c2ccccc2)c1C(=O)N[C@@H]1C(=O)N2[C@@H]1SC(C)(C)[C@@H]2C(=O)O [OXACILLIN] | > 4 | ≤ 0.25 | ≤ 0.25 | ≤ 0.25 | ≤ 0.25 | ≤ 0.25 | ≤ 0.25 | ≤ 0.25 | > 4 | ≤ 0.25 | ≤ 0.25 | ≤ 0.25 |
| CO/N=C(\C(=O)N[C@@H]1C(=O)N2C(C(=O)O)=C(COC(C)=O)CS[C@H]12)c1csc(N)n1 [CEFOTAXIME] | 0.06 (≈ 0.132 µM) | 0.06 (≈ 0.132 µM) | ≤ 0.03 | 0.06 (≈ 0.132 µM) | 0.06 (≈ 0.132 µM) | ≤ 0.03 | 0.12 (≈ 0.263 µM) | ≤ 0.03 | 0.06 (≈ 0.132 µM) | 0.06 (≈ 0.132 µM) | 0.06 (≈ 0.132 µM) | 0.06 (≈ 0.132 µM) |
| N[C@@H](C(=O)N[C@@H]1C(=O)N2C(C(=O)O)=C(Cl)CS[C@H]12)c1ccccc1 [CEFACLOR ANHYDROUS] | 8 (≈ 21.8 µM) | > 16 | ≤ 1 | > 16 | > 16 | > 16 | > 16 | ≤ 1 | 128 (≈ 348 µM) | > 16 | > 16 | > 16 |
| CC1(C)S[C@@H]2[C@H](NC(=O)[C@H](N)c3ccc(O)cc3)C(=O)N2[C@H]1C(=O)O [AMOXICILLIN] | 4 (≈ 10.9 µM) | > 256 | ≤ 2 | > 256 | > 256 | > 256 | > 256 | ≤ 2 | > 256 | > 256 | > 256 | > 256 |
